Published values gathered from unrelated publications.
Each line is one published result; the experiments were not run side by side.
Medium: plasma
Route: oral

Structure (SMILES)	species	dose	setting	Cmax
CC(C)(O)c1ccccc1-c1ccc2[nH]c(/C=C/c3ccc(C(F)(F)F)cc3)nc2c1	male human	2 mg	single dose, fasted, healthy volunteers	7.66 ng/mL
COc1ccc([C@@H]2CN(C(=O)[C@@H](O)CO)C[C@@]2(C)[C@@H](C)O)cc1OC1CN(c2ccc(C)cn2)C1	human	1.5 mg	single dose, healthy volunteers	76.5 ng/mL
CC(C)n1cc(C#N)c2cc(-n3cc(C(=O)O)cn3)ccc21	human	200 mg	single dose, fed	5400 ng/mL
COCCOc1cnc2ccn([C@H](C)c3nnc4c(F)cc(-c5cnn(C)c5)cn34)c(=O)c2c1	human	300 mg	multiple doses, once daily, patients	4140 ng/mL
CCc1nc2c(C)cc(N3CCN(CC(=O)N4CC(O)C4)CC3)cn2c1N(C)c1nc(-c2ccc(F)cc2)c(C#N)s1	human	1000 mg	single dose, fed, healthy volunteers	11800 ng/mL
CO[C@H]1CC[C@H](N2C(=O)CNc3ncc(-c4ccc(C(C)(C)O)nc4)nc32)CC1	human	15 mg	patients	97.4 ng/mL
Cn1cc(-c2ccc(S(=O)(=O)[C@@H]3C[C@@H](C(=O)NC4(C#N)CC4)N(C(=O)C4(C(F)(F)F)CC4)C3)c(C(F)(F)F)c2)cn1	human	100 mg	single dose, fasted, healthy volunteers	516 ng/mL
CCn1c(=O)c(-c2cc(NC(=O)Nc3ccccc3)c(F)cc2Br)cc2cnc(NC)cc21	human	150 mg	single dose, patients	502 ng/mL
COc1cc(C(=O)NC2CCN(C)CC2)c(F)cc1Nc1ncc(C(F)(F)F)c(Oc2cccc3c2C(=O)N(C)C3)n1	human	25 mg	multiple doses, once daily, steady state, patients	405 nM
C[C@@]1(c2cc(NC(=O)c3ccc(C#N)cn3)ccc2F)C=CSC(N)=N1	human	3 mg	single dose	17.2 ng/mL
